Kir21 inh: inhibitors of mouse Kir2.1 inward-rectifier potassium channel; P35561; HEK293-Kir2.1, FluxOR thallium flux fluorescence; stronger effect = lower value; B-score at 10 µM; hit rate 0.85% among 310,000;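 active means fluorescence ratio B-score at or below minus 3 SD of library scores, with starting-brightness B-score within 2 SD, cut at about -4.2 in these data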;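 further: channel flux triggered by added potassium and thallium sulfate stimulus; B-score of peak minus minimum fluorescence over baseline after thallium stimulus; more negative B-score means stronger Kir2.1 block with less thallium influx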
Target sequence (P35561 whole entry, looked up): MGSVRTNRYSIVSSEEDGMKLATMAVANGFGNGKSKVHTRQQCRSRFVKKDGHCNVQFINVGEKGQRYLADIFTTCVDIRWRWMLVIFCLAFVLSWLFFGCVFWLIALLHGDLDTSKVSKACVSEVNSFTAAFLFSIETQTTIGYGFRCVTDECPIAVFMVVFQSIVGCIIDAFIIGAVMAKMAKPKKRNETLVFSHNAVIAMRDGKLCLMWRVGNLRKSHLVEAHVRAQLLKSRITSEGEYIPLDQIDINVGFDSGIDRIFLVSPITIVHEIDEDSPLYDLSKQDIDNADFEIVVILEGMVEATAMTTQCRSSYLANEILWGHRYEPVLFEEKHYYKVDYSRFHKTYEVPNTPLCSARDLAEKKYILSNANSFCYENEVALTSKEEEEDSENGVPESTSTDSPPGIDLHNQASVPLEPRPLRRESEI
MrgX1 antag: antagonists of human MrgX1 receptor; Q96LB2; MRGX1-HEK293 calcium flux, Fluo-4, BAM8-22 antagonism; stronger effect = lower value; B-score at 10 µM; hit rate 1.3% among 310,000;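 active means calcium-response B-score plate-corrected more than 3 library SD below zero, starting fluorescence within 5 deviations, no agonist response on first addition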;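 further: peak minus trough fluorescence over baseline after final BAM8-22 challenge near maximal dose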
MrgX1 allo act: human MrgX1 positive allosteric modulation, primary screen | Q96LB2 | MrgX1-HEK293, Fluo-4 calcium flux, FDSS; stronger effect = higher value | B-score at 10 µM | hit rate 0.63% among 310,000 | AID 588675;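 active means plate-corrected calcium response at least 3 library SD above typical, normal starting fluorescence, not activating the receptor alone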;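 further: compound read alongside a low EC10 to EC30 dose of BAM8-22 agonist; peak minus trough fluorescence over baseline measured at the second addition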
RGS4 inh: inhibitors of human RGS4; P49798; HEK293 M3R/RGS4 inducible, Fluo-4 calcium flux; stronger effect = higher value; triggered by carbachol at its EC20; B-score at 10 µM; hit rate 0.45% among 310,000; AID 463165;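 active means B-score, a plate-corrected calcium signal, over three deviations above library mean, with baseline fluorescence within five deviations of library mean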;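 further: RGS4 expression induced by doxycycline in cells with stable M3 receptor; B-score is computed from the integrated fluorescence ratio over baseline after carbachol; higher B-score means a larger calcium signal and so more RGS4 inhibition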
Target sequence (P49798 whole entry, looked up): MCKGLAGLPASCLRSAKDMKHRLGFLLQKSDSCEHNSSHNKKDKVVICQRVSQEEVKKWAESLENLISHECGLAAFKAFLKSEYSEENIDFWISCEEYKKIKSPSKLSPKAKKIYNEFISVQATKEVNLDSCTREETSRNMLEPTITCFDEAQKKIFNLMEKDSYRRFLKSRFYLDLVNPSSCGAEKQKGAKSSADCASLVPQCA
MrgX1 ag: human MrgX1 receptor agonism, primary screen. Q96LB2. MrgX1-HEK293 cells, Fluo-4 calcium fluorescence, agonist mode; stronger effect = higher value. B-score at 10 µM. hit rate 0.44% among 310,000. AID 588627;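 active means calcium response B-score plate-corrected fluorescence ratio at least 3 library SD, with starting fluorescence B-score inside 5 SD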
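Test system: HEK293 cells stably expressing human MrgX1 receptor; Input: fifteen thousand cells per well; Dosing: compound delivered in addition one of three; Schedule: overnight seeding, then 1 h dark dye loading; Technique: Fluo-4 NW calcium fluorescence; Measure: B-scored fluorescence response ratio; Controls: positive and negative controls per plate.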
RGS4 act: RGS4 potentiation or activation; B-score at 10 µM; HEK293 M3R/inducible RGS4, carbachol calcium flux Fluo4; stronger effect = lower value; hit rate 0.92% among 310,000; AID 463111;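 active means B-score of the integrated calcium signal more than 4 SD below the library mean, with starting fluorescence not abnormally high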;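 further: negative B-score means reduced calcium response which marks RGS4 activation or potentiation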
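Assay system: HEK293 FlpIn-TREx cells, stable M3R, doxycycline-inducible RGS4 / Probe or stimulus: carbachol, ECmax concentration / Times: overnight RGS4 induction, 30 min dye load 37 °C, 20 min compound RT / Signal: kinetic calcium fluorescence imaging with Fluo4-AM dye, 2 µM / Measure: Agonist-evoked peak-minus-minimum fluorescence over baseline, integrated ratio, B score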
Of the large screens only hits and unclear results are named; the others gave an inactive call. This is a sample that favours compounds with a hit; in the whole collection about 4.1% have one here.

COc1ccc(/C=N/NC(=O)CCn2cnc(-c3ccccc3)c2-c2ccccc2)cc1OC	MrgX1 antag -5.6
O=C(CN1C(=O)NC2(CCc3ccccc32)C1=O)c1ccc(Cl)cc1 (centres undefined)	none
CCOC(=O)c1cc(C#N)c(Oc2cccc(C(F)(F)F)c2)nc1-c1ccccc1	RGS4 act -7.8
COc1ccc(S(=O)(=O)Nc2cc(C)ccc2OC)cc1C	Kir21 inh -6.96
COc1ccc(-c2nc3ccccn3c2NC2CCCCC2)cc1SC1CCCCC1	RGS4 act -7.9
O=C(c1cc(-c2ccccc2)nn1-c1ccccc1)N1CCN(S(=O)(=O)c2c(F)cccc2F)CC1	none
CC(=O)Nc1ccc(NC(=O)C2CCCN(S(=O)(=O)c3ccc(-n4cnnn4)cc3)C2)cc1 (centres undefined)	none
CCN(CC)c1ccc(C=C2C(=O)OC3(CCCCC3)OC2=O)cc1	MrgX1 ag 33.1
CCC(=O)O[C@]1(C(=O)SCF)[C@H](C)C[C@H]2[C@@H]3C[C@H](F)C4=CC(=O)C=C[C@]4(C)[C@@]3(F)[C@@H](O)C[C@@]21C	MrgX1 antag -6.2
C=CCN1C(=O)[C@@H]2Cc3c([nH]c4ccccc34)C(c3ccc(O)cc3)N2C1=S (some centres undefined)	MrgX1 antag -5.3
CCCCOc1ccc(C(O)C(CN2CCOCC2)c2ccccc2)cc1 (centres undefined)	none
Cc1cc(NC(=O)NN2CCOCC2)nn1-c1c(Cl)cccc1Cl	none
CC1CCN(c2ccc3nnc(CCC(=O)NCCCOC(C)C)n3n2)CC1	none
COc1cc(C2C(C#N)=C(N)OC3=C2C(=O)CC(C)(C)C3)c([N+](=O)[O-])cc1OC (centres undefined)	MrgX1 ag 29
CN1CCN(C(=O)CSc2nc(-c3cccs3)ccc2C#N)CC1	MrgX1 ag 46
CCOCCCNC(=O)CN1C(=O)c2cccc3cccc1c23	none
CN=c1scc(-c2ccccc2F)n1/N=C/c1ccc[nH]1	MrgX1 allo act 7
Cc1c(C)n(CC(O)CNCCO)c2ccccc12 (centres undefined)	none
OC(CNCCC1C=Nc2ccccc21)Cn1c2ccc(Cl)cc2c2cc(Cl)ccc21 (centres undefined)	RGS4 inh 7.4
CC(=O)N1CCSc2ccc(S(=O)(=O)NCCc3cccc(C)c3)cc21	none
CCCCN1CC(O)=C(c2nc3ccccc3[nH]2)C1=N	none
CN(c1ccc(O)cc1)S(=O)(=O)c1ccc2ccccc2c1	Kir21 inh -5.9
NCCCC(=O)N1c2ccccc2Sc2ccccc21	RGS4 act -7
CC1CCCCC1NC(=O)c1ccc(N2CCCC2=O)cc1 (centres undefined)	none
CCCn1c(=N)n(CC(O)COc2ccc(C)cc2)c2ccccc21 (centres undefined)	none
O=C(NNC(=O)C1CCN(S(=O)(=O)c2cccc(C(F)(F)F)c2)CC1)C1CC1	none
CC(=O)Cc1nsc(NC(=O)c2ccc(-c3ccc(Cl)c(C(F)(F)F)c3)o2)n1	none
CCCCNC(=S)N(C)/N=C/c1ccc(OCC(=O)Nc2c(C)cc(C)cc2C)c(OC)c1	none
Cc1cc(C)c2cc(C#N)c(N3CCCN(C(=S)NCCCN(C)C)CC3)nc2c1	Kir21 inh -6.6
COc1ccc(S(=O)(=O)Nc2c(C)ccc3nsnc23)cc1OC	Kir21 inh -5.12
CC1CCCCN1CCNC(=O)c1ccc2c(c1)N(Cc1cccc(Cl)c1)C(=O)c1ccccc1S2=O (centres undefined)	RGS4 act -8.2
O=C(CCC1CCCCC1)NCCN1C2=NC[C@H](Cc3ccccc3)N2C[C@H]1Cc1ccc(O)cc1	RGS4 act -8
Cc1c2cnn(CC(=O)NC3CCCC3)c(=O)c2c(C)n1Cc1ccccc1	none
Cc1ccc(-c2ccc(SCC(=O)Nc3nonc3C)nn2)cc1	none
CCOc1ccc(CCNC(=O)c2nccnc2C(=O)O)cc1OCC	none
Cc1nn(Cc2c(Cl)cccc2Cl)c(C)c1NC(=O)CCCn1nc(C)c([N+](=O)[O-])c1C	MrgX1 antag -4.5
CCOc1ncccc1C(=O)N(C)CC(=O)Nc1ccc(C)cc1	none
CCCCS(=O)(=O)/C=C\C=C/S(=O)(=O)CCCC	MrgX1 ag 33
O=C(N/N=C/c1cc(Br)c(Br)o1)c1cccnc1	MrgX1 antag -6
Cc1ccc(SCc2cc(-c3ccc(Cl)cc3)on2)cc1	RGS4 act -7.6
O=C(Nc1cccc(O)c1)c1noc2c1CCCCC2	none
O=C(CCS(=O)(=O)c1ccc(Br)cc1)NCc1ccc(F)cc1	none
CC(=O)NN1C(=O)/C(=C\c2ccccc2)SC1=S	MrgX1 allo act 9.5
Cc1c(C(=O)N2CCN(c3ccccn3)CC2)sc2ncnc(N3CCOCC3)c12	none
CCOC(=O)C1CCN(CCCSc2ccc(Cl)cc2)CC1	Kir21 inh -4.25
CCN(CC)C(=O)CSC(Nc1ccc(F)cc1)=C(C#N)C#N	MrgX1 ag 44.2
CC(C)[N+]1(C)[C@@H]2CC[C@H]1CC(OC(=O)C(CO)c1ccccc1)C2 (some centres undefined)	none
CC(C)N(Cc1ccccc1)C(=S)NCc1ccccc1	Kir21 inh -4.2
CO/N=C/C(=N\Nc1cc(OC)cc(OC)c1)C(=O)c1ccccc1	MrgX1 antag -5.4
COc1ccc(OC)c(/C=C2\SC(=S)N(NS(=O)(=O)c3ccc(C)cc3)C2=O)c1	none
COc1cc(C(=O)NC(=S)NNC(=O)c2ccc3c(c2)OCO3)cc(OC)c1OC	MrgX1 ag 60
Cc1ccc(-c2ocnc2C(=O)Nc2ccccc2NC(=O)c2ccccn2)cc1	none
COc1cccc(/C=N/Nc2snc(SC)c2C#N)c1O	MrgX1 antag -5.44
O=S(=O)(c1ccc(S(=O)(=O)N2CCN(Cc3ccccc3)CC2)cc1)N1CCOCC1	none (no result: MrgX1 antag, MrgX1 allo act, MrgX1 ag)
CN1CCCCC1CCN1c2ccccc2Sc2ccc(S(C)=O)cc21 (centres undefined)	RGS4 act -7.3
CCOC(=O)C(=O)Nc1nc(-c2ccc3c(c2)CCN3C(=O)C2CC2)c(C)s1	none
C=CCOc1ccccc1C(=O)/C=C1/C(=O)Nc2ccccc21	none
COc1cc(/C=C2/C(=O)N(c3ccc(Br)cc3)N=C2C)cc([N+](=O)[O-])c1O	none
O=C(N/N=C/c1cc2c(cc1Cl)OCO2)c1ccncc1	none
O=[N+]([O-])c1ccccc1N/N=C/c1c[nH]c2ccccc12	none
CN(C)/C=C1\N=C(c2cccnc2Oc2ccc(Cl)cc2)OC1=O	none
OC(c1ccccc1)(C1CCCCC1)C(CN1CCOCC1)c1ccccc1 (centres undefined)	MrgX1 antag -8.2
CCN(CC)S(=O)(=O)c1ccc(OC(C)C)c(NC(=O)c2c3c(nc4ccccc24)CCN(Cc2ccccc2)C3)c1	MrgX1 antag -5
CC(=O)N1CCN(CC(=O)Nc2cc(F)ccc2C)CC1	none
CCN(CC)CC(=O)N1c2ccccc2Sc2ccc(Cl)cc21	RGS4 act -9.8

High-throughput results as filed in PubChem BioAssay.
